Laboratory results from ChEMBL document CHEMBL1155526, “Discovery of a potent, orally active 11beta-hydroxysteroid dehydrogenase type 1 inhibitor for clinical study: identification of (S)-2-((1S,2S,4R)-bicyclo[2.2.1]heptan-2-ylamino)-5-isopropyl-5-methylthiazol-4(5H)-one (AMG 221)” (J Med Chem, 2010).
Active and inactive are the calls of the source. The calls are words filed in the database; no cut-off is given here.

Assays:
Rattus norvegicus [1] = experiment: Metabolic epimerization in Sprague-Dawley rat assessed as formation of [R]-2-((1S,2S,4R)-bicyclo[2.2.1]heptan-2-ylamino)-5-5iospropylthiazol-4(5H)-one at 10 mg/kg, po up to 24 hrs by LC-MS/MS analysis; type: ADME, organism-based; parameters: dose 10 mg/kg, route oral; settings: in vivo
Method in brief: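 Sprague-Dawley rats (n = 2/group) dosed orally at 10 mg/kg. Plasma taken predose and at intervals up to 24 h. Diastereomers separated by HPLC, quantified by positive-ion ESI MS/MS with single ion monitoring. AUC ratio of epimer to parent calculated.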

Rattus norvegicus [2] = experiment: Metabolic epimerization in Sprague-Dawley rat assessed as formation of [R]-2-((1S,2S,4R)-bicyclo[2.2.1]heptan-2-ylamino)-5-5iospropylthiazol-4(5H)-one at 10 mg/kg up to 24 hrs by LC-MS/MS analysis; settings: in vivo
[3] = target: T1, 11-beta-hydroxysteroid dehydrogenase type 2 (Homo sapiens, UniProt P80365); experiment: Inhibition of 11beta-HSD2
T1 sequence (P80365 whole entry): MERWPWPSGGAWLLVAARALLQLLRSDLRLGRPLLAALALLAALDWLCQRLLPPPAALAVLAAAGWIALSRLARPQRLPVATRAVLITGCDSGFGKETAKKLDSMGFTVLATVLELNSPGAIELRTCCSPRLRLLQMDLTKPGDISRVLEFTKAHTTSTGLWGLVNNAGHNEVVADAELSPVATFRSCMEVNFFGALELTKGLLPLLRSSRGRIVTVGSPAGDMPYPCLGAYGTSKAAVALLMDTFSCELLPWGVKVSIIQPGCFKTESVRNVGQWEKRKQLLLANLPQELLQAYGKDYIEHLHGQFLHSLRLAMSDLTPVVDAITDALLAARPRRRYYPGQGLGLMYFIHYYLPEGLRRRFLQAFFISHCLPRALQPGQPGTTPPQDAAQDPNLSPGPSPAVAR

Glucocorticoid receptor = target: T2, Glucocorticoid receptor (Homo sapiens, UniProt P04150); experiment: Inhibition of glucocorticoid receptor
T2 sequence (P04150 whole entry): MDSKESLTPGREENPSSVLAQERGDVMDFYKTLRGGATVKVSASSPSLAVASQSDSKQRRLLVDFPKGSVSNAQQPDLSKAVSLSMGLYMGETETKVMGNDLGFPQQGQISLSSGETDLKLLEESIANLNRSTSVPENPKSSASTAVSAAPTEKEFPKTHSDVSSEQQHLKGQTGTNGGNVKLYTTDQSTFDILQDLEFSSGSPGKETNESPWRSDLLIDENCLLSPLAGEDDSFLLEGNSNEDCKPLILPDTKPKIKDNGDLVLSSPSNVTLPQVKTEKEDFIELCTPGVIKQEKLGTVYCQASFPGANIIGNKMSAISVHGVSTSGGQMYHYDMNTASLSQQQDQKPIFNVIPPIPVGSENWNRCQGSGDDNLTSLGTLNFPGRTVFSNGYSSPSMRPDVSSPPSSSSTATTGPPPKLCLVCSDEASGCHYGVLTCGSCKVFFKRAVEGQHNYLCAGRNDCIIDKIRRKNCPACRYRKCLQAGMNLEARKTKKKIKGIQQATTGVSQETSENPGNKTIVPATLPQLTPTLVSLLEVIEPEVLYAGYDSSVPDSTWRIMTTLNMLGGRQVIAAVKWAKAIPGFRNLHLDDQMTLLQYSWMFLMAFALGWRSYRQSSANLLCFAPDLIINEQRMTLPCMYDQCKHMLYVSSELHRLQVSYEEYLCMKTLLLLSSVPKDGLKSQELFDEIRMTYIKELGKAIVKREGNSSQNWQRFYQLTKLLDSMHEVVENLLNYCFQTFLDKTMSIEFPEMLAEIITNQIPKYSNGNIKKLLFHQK

[4] = Clearance in CD1 mouse at 5 mg/kg, iv or 30 mg/kg, po; type: ADME, organism-based; settings: in vivo
Method in brief: (§1)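 iv: mouse 5, rat 2, dog 3, monkey 2 mg/kg in 10% dimethylacetamide/23% water/67% PEG 400. po: mouse 30, rat 10, monkey 10 mg/kg in 0.1% Tween-80/0.5% CMC in water; dog 10 mg/kg in the iv vehicle. Plasma sampled at various time points for drug levels. Half-life is terminal.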

[5] = Volume of distribution at steady state in CD1 mouse at 5 mg/kg, iv or 30 mg/kg, po; type: ADME, organism-based; settings: in vivo, read-out: Vdss; method in brief: as §1
[6] = Terminal half life in CD1 mouse at 5 mg/kg, iv or 30 mg/kg, po; type: ADME, organism-based; settings: in vivo, read-out: beta t1/2 (converted); method in brief: as §1
[7] = Bioavailability in CD1 mouse at 5 mg/kg, iv or 30 mg/kg, po; type: ADME, organism-based; settings: in vivo; method in brief: as §1
Cytochrome P450 3A4 = Cytochrome P450 3A4 (Homo sapiens, UniProt P08684); experiment: Inhibition of CYP3A4; type: ADME
Sequence of Cytochrome P450 3A4 (P08684 whole entry): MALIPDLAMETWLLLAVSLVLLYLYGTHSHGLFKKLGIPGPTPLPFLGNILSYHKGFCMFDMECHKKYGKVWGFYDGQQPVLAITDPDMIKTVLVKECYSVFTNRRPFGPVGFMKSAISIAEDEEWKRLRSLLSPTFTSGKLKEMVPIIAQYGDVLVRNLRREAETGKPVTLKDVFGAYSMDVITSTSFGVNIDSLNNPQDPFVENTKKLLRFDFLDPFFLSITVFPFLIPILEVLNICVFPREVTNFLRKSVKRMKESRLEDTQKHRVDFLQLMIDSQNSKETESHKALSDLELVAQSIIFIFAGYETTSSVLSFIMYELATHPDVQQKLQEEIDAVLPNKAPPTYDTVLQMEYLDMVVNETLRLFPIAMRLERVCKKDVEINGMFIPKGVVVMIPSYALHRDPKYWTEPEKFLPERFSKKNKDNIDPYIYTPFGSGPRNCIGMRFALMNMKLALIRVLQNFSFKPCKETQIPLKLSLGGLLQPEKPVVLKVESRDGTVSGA

Cytochrome P450 2D6 = Cytochrome P450 2D6 (Homo sapiens, UniProt P10635); experiment: Inhibition of CYP2D6; type: ADME
Sequence of Cytochrome P450 2D6 (P10635 whole entry): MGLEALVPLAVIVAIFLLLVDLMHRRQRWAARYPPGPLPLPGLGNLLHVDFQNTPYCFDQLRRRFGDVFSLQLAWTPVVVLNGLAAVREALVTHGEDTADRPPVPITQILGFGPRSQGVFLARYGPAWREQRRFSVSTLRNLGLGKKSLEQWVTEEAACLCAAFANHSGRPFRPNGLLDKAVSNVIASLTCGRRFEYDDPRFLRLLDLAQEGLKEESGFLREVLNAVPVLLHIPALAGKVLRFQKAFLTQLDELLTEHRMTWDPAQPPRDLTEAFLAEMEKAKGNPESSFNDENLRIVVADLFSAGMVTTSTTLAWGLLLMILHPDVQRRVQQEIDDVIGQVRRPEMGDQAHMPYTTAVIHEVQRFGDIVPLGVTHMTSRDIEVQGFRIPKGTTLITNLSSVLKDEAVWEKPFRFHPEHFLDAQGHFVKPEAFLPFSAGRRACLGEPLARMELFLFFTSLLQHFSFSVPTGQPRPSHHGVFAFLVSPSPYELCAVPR

Cytochrome P450 1A2 = target: T3, Cytochrome P450 1A2 (Homo sapiens, UniProt P05177); experiment: Inhibition of CYP1A2; type: ADME
T3 sequence (P05177 whole entry): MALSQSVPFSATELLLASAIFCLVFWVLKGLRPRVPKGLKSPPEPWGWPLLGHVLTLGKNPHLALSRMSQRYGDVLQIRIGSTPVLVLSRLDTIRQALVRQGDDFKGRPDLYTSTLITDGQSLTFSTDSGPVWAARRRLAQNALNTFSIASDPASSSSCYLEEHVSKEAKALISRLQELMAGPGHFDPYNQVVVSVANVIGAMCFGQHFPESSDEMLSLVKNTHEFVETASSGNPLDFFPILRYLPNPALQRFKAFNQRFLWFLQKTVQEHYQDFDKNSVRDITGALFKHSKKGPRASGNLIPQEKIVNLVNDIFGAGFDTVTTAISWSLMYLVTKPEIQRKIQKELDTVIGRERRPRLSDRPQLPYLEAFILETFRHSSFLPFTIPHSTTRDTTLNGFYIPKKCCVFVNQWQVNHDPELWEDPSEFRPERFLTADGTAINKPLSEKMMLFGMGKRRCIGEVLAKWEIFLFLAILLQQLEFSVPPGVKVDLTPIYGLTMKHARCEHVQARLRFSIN

Cytochrome P450 2C9 = Cytochrome P450 2C9 (Homo sapiens, UniProt P11712); experiment: Inhibition of CYP2C9; type: ADME
Sequence of Cytochrome P450 2C9 (P11712 whole entry): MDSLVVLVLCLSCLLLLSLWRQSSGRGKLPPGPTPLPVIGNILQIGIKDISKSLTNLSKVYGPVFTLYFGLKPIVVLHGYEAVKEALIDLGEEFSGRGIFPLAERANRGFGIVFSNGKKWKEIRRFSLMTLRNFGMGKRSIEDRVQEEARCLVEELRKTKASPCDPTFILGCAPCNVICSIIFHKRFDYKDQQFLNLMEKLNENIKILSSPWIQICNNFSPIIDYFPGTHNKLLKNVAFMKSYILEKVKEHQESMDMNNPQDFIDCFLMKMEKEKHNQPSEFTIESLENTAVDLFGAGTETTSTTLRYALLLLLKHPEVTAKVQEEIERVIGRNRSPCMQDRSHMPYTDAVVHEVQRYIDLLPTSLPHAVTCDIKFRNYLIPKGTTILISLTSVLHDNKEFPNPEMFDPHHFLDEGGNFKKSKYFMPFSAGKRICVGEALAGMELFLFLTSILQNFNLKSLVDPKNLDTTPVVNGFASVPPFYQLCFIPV

Cytochrome P450 2C19 = Cytochrome P450 2C19 (Homo sapiens, UniProt P33261); experiment: Inhibition of CYP2C19; type: ADME
Sequence of Cytochrome P450 2C19 (P33261 whole entry): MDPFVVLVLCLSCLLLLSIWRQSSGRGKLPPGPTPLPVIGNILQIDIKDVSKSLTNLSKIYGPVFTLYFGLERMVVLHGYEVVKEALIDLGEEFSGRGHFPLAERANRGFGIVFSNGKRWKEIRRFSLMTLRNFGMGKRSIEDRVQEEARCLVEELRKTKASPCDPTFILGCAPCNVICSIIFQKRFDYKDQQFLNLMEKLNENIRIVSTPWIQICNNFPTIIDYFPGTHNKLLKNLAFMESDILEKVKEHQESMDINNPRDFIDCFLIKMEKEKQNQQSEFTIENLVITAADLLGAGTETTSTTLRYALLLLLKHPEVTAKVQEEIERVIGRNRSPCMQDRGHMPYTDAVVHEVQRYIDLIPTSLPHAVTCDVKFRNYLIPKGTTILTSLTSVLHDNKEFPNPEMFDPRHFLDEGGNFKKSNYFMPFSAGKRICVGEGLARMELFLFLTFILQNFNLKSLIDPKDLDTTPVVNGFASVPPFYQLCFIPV

[8] = Metabolic stability in liver microsomes; type: ADME, Microsome
Mus musculus [9] = experiment: Ex vivo inhibition of 11beta-HSD1 in high fat diet-fed C57BL/6 mouse inguinal fat at 5 mg/kg, po measured at 4 hrs by ELISA; type: functional; settings: C57BL/6, 4 h
Mus musculus [10] = experiment: Ex vivo inhibition of 11beta-HSD1 in high fat diet-fed C57BL/6 mouse inguinal fat at 15 mg/kg, po measured at 4 hrs by ELISA; type: functional; settings: C57BL/6, 4 h
Mus musculus [11] = experiment: Ex vivo inhibition of 11beta-HSD1 in high fat diet-fed C57BL/6 mouse inguinal fat at 50 mg/kg, po measured at 4 hrs by ELISA; type: functional; settings: C57BL/6, 4 h
Mus musculus [12] = experiment: Ex vivo inhibition of 11beta-HSD1 in high fat diet-fed C57BL/6 mouse inguinal fat at 5 mg/kg, po measured at 8 hrs by ELISA; type: functional; settings: C57BL/6, 8 h
Mus musculus [13] = experiment: Ex vivo inhibition of 11beta-HSD1 in high fat diet-fed C57BL/6 mouse inguinal fat at 15 mg/kg, po measured at 8 hrs by ELISA; type: functional; settings: C57BL/6, 8 h
Mus musculus [14] = experiment: Ex vivo inhibition of 11beta-HSD1 in high fat diet-fed C57BL/6 mouse inguinal fat at 50 mg/kg, po measured at 8 hrs by ELISA; type: functional; settings: C57BL/6, 8 h
Mus musculus [15] = experiment: Antidiabetic activity in diet-induced obese mouse assessed as decrease in fed blood glucose level at 25 to 50 mg/kg, po administered via gavage BID for 13 days measured after day 13 by glucose tolerance test; type: functional, organism-based
Method in brief: (§2)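 Male C57BL/6 mice on high-fat diet from 3 weeks of age for 12 weeks (DIO), grouped n = 11-12 by pretreatment glucose and body weight. Oral gavage 25 or 50 mg/kg b.i.d. (half dose morning, half afternoon) or vehicle (0.1% Tween-80, 0.5% CMC in water) for 13-14 days. Fed blood glucose by glucose meter, plasma insulin by radioimmunoassay, body weight at study end.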

Mus musculus [16] = experiment: Antidiabetic activity in diet-induced obese mouse assessed as decrease in plasma insulin level at 25 to 50 mg/kg, po administered via gavage BID for 13 days measured after day 13 by glucose tolerance test; type: functional, organism-based; method in brief: as §2
Mus musculus [17] = experiment: Antiobesity activity in po dosed diet-induced obese mouse assessed as decrease in body weight administered via gavage BID for 13 days measured after day 13; type: functional, organism-based; method in brief: as §2
[18] = Clearance in Beagle dog at 3 mg/kg, iv or 10 mg/kg, po; settings: in vivo
[19] = Bioavailability in Beagle dog at 3 mg/kg, iv or 10 mg/kg, po; settings: in vivo
[20] = Clearance in cynomolgus monkey at 2 mg/kg, iv or 10 mg/kg, po; settings: in vivo
[21] = Clearance in Sprague-Dawley rat at 2 mg/kg, iv or 10 mg/kg, po; settings: in vivo
[22] = Terminal half life in Beagle dog at 3 mg/kg, iv or 10 mg/kg, po; settings: in vivo, read-out: beta t1/2 (converted)
[23] = Bioavailability in cynomolgus monkey at 2 mg/kg, iv or 10 mg/kg, po; settings: in vivo
[24] = Bioavailability in Sprague-Dawley rat at 2 mg/kg, iv or 10 mg/kg, po; settings: in vivo
[25] = Terminal half life in cynomolgus monkey at 2 mg/kg, iv or 10 mg/kg, po; settings: in vivo, read-out: beta t1/2 (converted)
[26] = Terminal half life in Sprague-Dawley rat at 2 mg/kg, iv or 10 mg/kg, po; settings: in vivo, read-out: beta t1/2 (converted)
[27] = Volume of distribution at steady state in Beagle dog at 3 mg/kg, iv or 10 mg/kg, po; settings: in vivo, read-out: Vdss
[28] = Volume of distribution at steady state in cynomolgus monkey at 2 mg/kg, iv or 10 mg/kg, po; settings: in vivo, read-out: Vdss
Mus musculus [29] = experiment: Antidiabetic activity in diet-induced obese mouse assessed as mild improvement of glucose tolerance at 25 to 50 mg/kg, po BID for 13 days measured on day 14 after 12 hrs of fasting by glucose tolerance test
Mus musculus [30] = experiment: Antidiabetic activity in diet-induced obese mouse assessed as decrease in fed blood glucose level at 5 mg/kg administered QD via high fat-diet for 13 days measured after day 13 by glucose tolerance test; type: functional, organism-based; parameters: dose 5 mg/kg
Method in brief: (§3)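 DIO male C57BL/6 mice (12 weeks high-fat diet), n = 11-12 per group. Rosiglitazone given in the high-fat chow at ~5 mg/kg/day for 13 or 14 days. Fed blood glucose by glucose meter and plasma insulin by radioimmunoassay before and at end of treatment. Body weight taken at end of treatment.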

Mus musculus [31] = experiment: Antidiabetic activity in diet-induced obese mouse assessed as decrease in plasma insulin level at 5 mg/kg administered QD via high fat-diet for 13 days measured after day 13 by glucose tolerance test; type: functional, organism-based; parameters: dose 5 mg/kg; method in brief: as §3
Mus musculus [32] = experiment: Antiobesity activity in diet-induced obese mouse assessed as decrease in body weight at 5 mg/kg administered QD via high fat-diet for 13 days measured after day 13; type: functional, organism-based; parameters: dose 5 mg/kg; method in brief: as §3
Mus musculus [33] = experiment: Antidiabetic activity in diet-induced obese mouse assessed as improvement of glucose tolerance at 5 mg/kg, QD for 13 days measured on day 14 after 12 hrs of fasting by glucose tolerance test

CC(C)[C@@H]1SC(N[C@H]2C[C@@H]3CC[C@H]2C3)=NC1=O
Activity (Rattus norvegicus [1]): 39% | Activity (Rattus norvegicus [2]): 39%

CC(C)[C@]1(C)SC(N[C@H]2C[C@@H]3CC[C@H]2C3)=NC1=O
IC50 [3]: > 10 µM | IC50 (Glucocorticoid receptor): > 10 µM | clearance [4]: 52.7 mL/min/kg | Vd [5]: 1 L/kg | half-life [6]: 15.6 h | bioavailability [7]: 54% | IC50 (Cytochrome P450 3A4): > 15 µM | IC50 (Cytochrome P450 2D6): > 15 µM | IC50 (Cytochrome P450 1A2): > 15 µM | IC50 (Cytochrome P450 2C9): > 15 µM | IC50 (Cytochrome P450 2C19): > 15 µM | Km [8]: > 100 µM | inhibition in vivo at 5 mg/kg (Mus musculus [9]): 33% | inhibition in vivo at 15 mg/kg (Mus musculus [10]): 55% | inhibition in vivo at 50 mg/kg (Mus musculus [11]): 47% | inhibition in vivo at 5 mg/kg (Mus musculus [12]): 10% | inhibition in vivo at 15 mg/kg (Mus musculus [13]): 36% | inhibition in vivo at 50 mg/kg (Mus musculus [14]): 39% | inhibition (Mus musculus [15]): Active | inhibition (Mus musculus [16]): Active | inhibition (Mus musculus [17]): Dose-dependent effect | clearance [18]: 15.7 mL/min/kg | bioavailability [19]: 50% | clearance [20]: 31.5 mL/min/kg | clearance [21]: 22.7 mL/min/kg | half-life [22]: 8.1 h | bioavailability [23]: 7% | bioavailability [24]: 34% | half-life [25]: 0.6 h | half-life [26]: 41.5 h | Vd [27]: 1.02 L/kg | Vd [28]: 0.98 L/kg | Activity (Mus musculus [29]): Active

CN(CCOc1ccc(CC2SC(=O)NC2=O)cc1)c1ccccn1 (centres undefined)
inhibition (Mus musculus [30]): Active | inhibition (Mus musculus [31]): Active | inhibition (Mus musculus [32]): inactive | Activity (Mus musculus [33]): inactive
